Data set [1] has as its target Proto-oncogene tyrosine-protein kinase Src (Homo sapiens, UniProt P12931). Nature of the data set: In vitro inhibitory concentration against src-tyrosine kinase.
Data set [2] has as its target Vascular endothelial growth factor receptor 2 (Homo sapiens, UniProt P35968). Nature of the data set: In vitro inhibitory concentration against VEGF receptor 2. In outline: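 KDR kinase selectivity assay, using a previously reported method. IC50 is the mean of at least three independent dose-response curves.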
In a further data set the test system is A549. The experiment in a line: In vitro inhibitory concentration against proliferation of A459 cell line. The conditions noted are these: Homo sapiens.
Data set [3] in a line: Solubility was determined. In kind it is physicochemical.
Another data set is filed under the species Rattus norvegicus. The experiment in a line: Percentage in free rat serum was determined. In kind it is ADME, organism-based.
The nature of data set [4]: pKa was determined. The data set is classed as physicochemical.
The target of data set [5] is Fibroblast growth factor receptor 1 (Homo sapiens, UniProt P11362). Nature of the data set: In vitro inhibition of Fibroblast growth factor receptor (FTK).
Data set [6] concerns the target Vascular endothelial growth factor receptor 1 (Homo sapiens, UniProt P17948). Nature of the data set: Inhibition of Vascular endothelial growth factor receptor 1.
Another data set concerns the target Angiopoietin-1 receptor (Homo sapiens, UniProt Q02763). The experiment in a line: Inhibition of Tyrosine protein kinase receptor TIE-2.
Data set [7] in a line: Half life in rat i.v. at 2 mg/kg concentration. The data set is classed as ADME, organism-based. Also on record: dose 2 mg/kg, route intravenous. The conditions noted are these: in vivo, iv. In outline:
(§1)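 Single-dose rat pharmacokinetics: intravenous 2 mg/kg in 25% (w/v) hydroxypropyl-β-cyclodextrin/Sorenson's phosphate buffer (pH 5.5), or oral 20 mg/kg. Oral parameters are Cmax, AUC0-∞ and 24 h blood level. Intravenous parameters are clearance, terminal half-life and Vdss. Bioavailability (F) is derived from the oral and intravenous arms.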

A short description of data set [8]: AUC in rat p.o. at 20 mg/kg concentration. In kind it is ADME, organism-based. Also on record: dose 20 mg/kg, route oral. The conditions noted are these: plasma, po. The method, boiled down:
as §1

A short description of data set [9]: Total body clearance in rat i.v. at 2 mg/kg concentration. In kind it is ADME, organism-based. Also noted: dose 2 mg/kg, route intravenous. The conditions noted are these: in vivo, iv. The method, boiled down:
as §1

Data set [10] in a line: Vdss in rat i.v. at 2 mg/kg concentration. In kind it is ADME, organism-based. Also on record: dose 2 mg/kg, route intravenous. The conditions noted are these: in vivo, iv, read-out: Vdss. The method, boiled down:
as §1

Data set [11] in a line: C24h in rat p.o. at 20 mg/kg concentration. Also noted: dose 20 mg/kg, route oral. Conditions: in vivo, po, read-out: C24h. In kind it is ADME, organism-based. In outline: as §1
The nature of data set [12]: Cmax in rat p.o. at 20 mg/kg concentration. In kind it is ADME, organism-based. Also on record: dose 20 mg/kg, route oral. Conditions: in vivo, po. The method, boiled down:
as §1

Data set [13] can be described thus: Bioavailability in rat (dose 20 mg/kg p.o.). The conditions noted are these: in vivo, po.
Data set [14] can be described thus: Cl in rat i.v. at 2 mg/kg concentration. The data set is classed as ADME, organism-based. Also on record: dose 2 mg/kg, route intravenous. Conditions: in vivo, iv. The method, boiled down:
as §1

In brackets after ≈: the same amount, converted by molar mass.

Chain of Vascular endothelial growth factor receptor 2 (P35968 whole entry): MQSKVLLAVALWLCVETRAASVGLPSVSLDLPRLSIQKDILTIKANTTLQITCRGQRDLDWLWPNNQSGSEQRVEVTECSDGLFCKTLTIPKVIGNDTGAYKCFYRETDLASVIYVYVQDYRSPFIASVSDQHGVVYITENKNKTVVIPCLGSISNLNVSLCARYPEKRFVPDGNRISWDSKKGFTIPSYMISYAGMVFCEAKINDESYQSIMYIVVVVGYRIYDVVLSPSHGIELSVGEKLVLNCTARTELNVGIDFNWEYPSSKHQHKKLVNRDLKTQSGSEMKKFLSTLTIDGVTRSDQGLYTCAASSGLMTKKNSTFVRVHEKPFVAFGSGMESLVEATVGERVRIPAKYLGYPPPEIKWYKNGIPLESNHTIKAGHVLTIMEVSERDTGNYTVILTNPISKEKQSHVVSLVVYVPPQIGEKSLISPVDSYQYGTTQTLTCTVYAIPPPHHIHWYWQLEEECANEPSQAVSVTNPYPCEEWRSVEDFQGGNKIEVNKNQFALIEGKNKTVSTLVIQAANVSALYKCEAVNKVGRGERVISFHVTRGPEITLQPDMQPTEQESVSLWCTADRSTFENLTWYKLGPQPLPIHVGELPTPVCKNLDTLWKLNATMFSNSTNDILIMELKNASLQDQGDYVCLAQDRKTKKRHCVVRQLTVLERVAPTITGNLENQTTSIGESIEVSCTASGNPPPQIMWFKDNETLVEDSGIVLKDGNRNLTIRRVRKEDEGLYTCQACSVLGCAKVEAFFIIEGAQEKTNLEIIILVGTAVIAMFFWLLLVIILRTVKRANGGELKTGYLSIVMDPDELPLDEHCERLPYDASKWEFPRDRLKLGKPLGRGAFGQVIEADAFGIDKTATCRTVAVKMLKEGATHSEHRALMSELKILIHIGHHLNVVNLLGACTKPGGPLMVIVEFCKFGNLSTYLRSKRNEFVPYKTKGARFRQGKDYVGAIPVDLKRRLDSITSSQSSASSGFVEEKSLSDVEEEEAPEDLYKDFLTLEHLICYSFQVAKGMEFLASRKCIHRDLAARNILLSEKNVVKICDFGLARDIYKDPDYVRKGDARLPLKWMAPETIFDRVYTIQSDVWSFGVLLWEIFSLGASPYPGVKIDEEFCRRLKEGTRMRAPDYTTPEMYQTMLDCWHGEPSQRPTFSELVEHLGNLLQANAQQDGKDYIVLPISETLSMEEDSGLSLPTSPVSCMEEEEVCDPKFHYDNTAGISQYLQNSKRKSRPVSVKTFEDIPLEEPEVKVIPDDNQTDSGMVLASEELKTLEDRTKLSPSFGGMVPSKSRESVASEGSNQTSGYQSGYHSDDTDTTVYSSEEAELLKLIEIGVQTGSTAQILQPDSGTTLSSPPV
Chain of Fibroblast growth factor receptor 1 (P11362 whole entry): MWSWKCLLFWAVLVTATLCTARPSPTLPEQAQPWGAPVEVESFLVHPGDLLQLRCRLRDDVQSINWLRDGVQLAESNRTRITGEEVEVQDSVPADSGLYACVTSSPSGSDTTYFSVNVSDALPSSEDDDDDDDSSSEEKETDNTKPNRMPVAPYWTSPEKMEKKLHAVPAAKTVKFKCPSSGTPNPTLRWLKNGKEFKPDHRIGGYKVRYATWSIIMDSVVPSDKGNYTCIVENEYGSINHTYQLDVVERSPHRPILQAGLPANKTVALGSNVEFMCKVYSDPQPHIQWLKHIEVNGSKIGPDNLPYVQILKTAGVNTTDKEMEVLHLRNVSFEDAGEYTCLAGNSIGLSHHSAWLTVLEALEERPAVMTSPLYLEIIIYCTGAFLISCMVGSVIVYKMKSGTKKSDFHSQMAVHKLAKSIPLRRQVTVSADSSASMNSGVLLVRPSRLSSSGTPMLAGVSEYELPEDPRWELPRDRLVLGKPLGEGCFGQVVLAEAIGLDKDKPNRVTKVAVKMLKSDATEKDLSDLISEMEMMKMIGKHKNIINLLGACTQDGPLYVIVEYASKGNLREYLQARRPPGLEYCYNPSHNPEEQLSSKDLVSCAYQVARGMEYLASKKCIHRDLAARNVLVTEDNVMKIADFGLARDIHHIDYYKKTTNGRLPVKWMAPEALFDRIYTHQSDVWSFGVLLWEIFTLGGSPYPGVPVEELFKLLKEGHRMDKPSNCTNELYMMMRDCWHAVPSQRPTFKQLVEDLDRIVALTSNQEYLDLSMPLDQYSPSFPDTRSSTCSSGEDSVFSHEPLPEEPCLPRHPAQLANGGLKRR
Chain of Proto-oncogene tyrosine-protein kinase Src (P12931 2-536 limits assumed): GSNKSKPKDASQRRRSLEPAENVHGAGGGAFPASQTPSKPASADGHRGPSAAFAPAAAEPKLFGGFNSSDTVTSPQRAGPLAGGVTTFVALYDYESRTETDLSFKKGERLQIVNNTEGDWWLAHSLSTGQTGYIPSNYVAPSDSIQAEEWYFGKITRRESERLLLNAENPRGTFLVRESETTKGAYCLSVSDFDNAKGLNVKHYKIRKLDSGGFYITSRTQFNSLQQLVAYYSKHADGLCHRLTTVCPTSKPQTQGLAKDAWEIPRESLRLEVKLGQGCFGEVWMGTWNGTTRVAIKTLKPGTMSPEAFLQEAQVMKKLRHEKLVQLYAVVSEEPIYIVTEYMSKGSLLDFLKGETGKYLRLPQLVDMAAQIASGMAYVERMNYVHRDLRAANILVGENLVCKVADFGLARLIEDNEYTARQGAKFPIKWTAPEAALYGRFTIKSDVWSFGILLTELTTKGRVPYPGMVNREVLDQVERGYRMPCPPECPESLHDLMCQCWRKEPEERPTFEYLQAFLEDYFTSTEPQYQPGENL
Chain of Vascular endothelial growth factor receptor 1 (P17948 whole entry): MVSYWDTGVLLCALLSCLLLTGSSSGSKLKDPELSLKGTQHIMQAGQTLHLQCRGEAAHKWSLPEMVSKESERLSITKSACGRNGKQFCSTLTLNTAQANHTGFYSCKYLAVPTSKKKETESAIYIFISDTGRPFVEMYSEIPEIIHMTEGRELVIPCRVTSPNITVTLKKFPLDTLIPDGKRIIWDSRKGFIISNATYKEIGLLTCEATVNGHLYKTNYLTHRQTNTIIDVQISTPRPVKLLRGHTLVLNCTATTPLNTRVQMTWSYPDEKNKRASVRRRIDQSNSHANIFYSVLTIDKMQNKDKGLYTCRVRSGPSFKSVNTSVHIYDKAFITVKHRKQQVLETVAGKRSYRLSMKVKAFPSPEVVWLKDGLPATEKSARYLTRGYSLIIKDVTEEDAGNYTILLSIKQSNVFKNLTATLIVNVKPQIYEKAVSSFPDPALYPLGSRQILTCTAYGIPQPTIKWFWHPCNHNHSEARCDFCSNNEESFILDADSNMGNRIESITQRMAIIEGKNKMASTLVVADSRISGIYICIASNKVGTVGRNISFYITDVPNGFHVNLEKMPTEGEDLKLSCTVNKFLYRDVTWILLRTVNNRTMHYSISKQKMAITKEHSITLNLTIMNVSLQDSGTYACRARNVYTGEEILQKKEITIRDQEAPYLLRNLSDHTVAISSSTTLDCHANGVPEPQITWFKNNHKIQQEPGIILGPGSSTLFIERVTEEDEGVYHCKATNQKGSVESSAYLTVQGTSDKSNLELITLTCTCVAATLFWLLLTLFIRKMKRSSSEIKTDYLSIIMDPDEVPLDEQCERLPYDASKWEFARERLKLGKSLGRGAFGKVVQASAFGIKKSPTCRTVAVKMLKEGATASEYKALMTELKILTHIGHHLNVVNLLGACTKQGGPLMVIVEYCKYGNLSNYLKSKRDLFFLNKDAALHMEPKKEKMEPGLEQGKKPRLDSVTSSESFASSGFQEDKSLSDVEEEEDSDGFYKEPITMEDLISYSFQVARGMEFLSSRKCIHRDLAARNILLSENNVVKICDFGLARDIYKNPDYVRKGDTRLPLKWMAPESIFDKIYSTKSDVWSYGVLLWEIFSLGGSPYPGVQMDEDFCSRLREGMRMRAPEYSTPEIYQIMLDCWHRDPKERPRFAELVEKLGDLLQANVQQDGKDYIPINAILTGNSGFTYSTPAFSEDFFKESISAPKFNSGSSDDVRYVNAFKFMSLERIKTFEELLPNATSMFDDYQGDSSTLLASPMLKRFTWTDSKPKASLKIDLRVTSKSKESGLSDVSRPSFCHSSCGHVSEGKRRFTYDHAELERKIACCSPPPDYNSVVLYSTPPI

Take `COc1cc2c(Nc3cccc4c(Cl)coc34)ncnc2cc1OCCCN1CCOCC1`: the IC50 was under 0.004 µM in [1] and 0.1 µM in data set [2].
Regarding `COc1cccc(Nc2ncnc3cc(OCCCN4CCOCC4)c(OC)cc23)c1`, the IC50 in data set [1] stood at 0.037 µM; with A549 it was 1.05 µM; in data set [2], 1.11 µM.
For `COc1cc2c(Nc3c(Cl)ccc4c3OCO4)ncnc2cc1OCc1ccnc(C#N)c1`, the IC50 in data set [1] was 0.01 µM; in the data set on A549, 0.23 µM; in data set [2], 77 µM. The compound also yielded a solubility in data set [3] of 10 µM (≈ 4.62 µg/mL). This compound also returned an Activity in the data set listed under Rattus norvegicus of 1.6%. The pKa in [4] worked out at 4.9.
Regarding `COc1cc2c(Nc3cccc4c3ccn4C)ncnc2cc1OCCCN1CCOCC1`, the results for the IC50 in [1] and in data set [2] were 0.04 µM and 0.42 µM, respectively.
Take `COc1cc2c(Nc3c(Cl)ccc4c3OCO4)ncnc2cc1OCCCN1CCOCC1`: the IC50 in [5] was over 100 µM; in data set [6], over 100 µM; in [1] it was under 0.004 µM; with A549, 0.18 µM; against Angiopoietin-1 receptor, 17.1 µM; in data set [2], 17 µM. Besides, the solubility in data set [3] (read-out: S) came out at 71 µM (≈ 33.6 µg/mL). This compound also had an Activity in the data set listed under Rattus norvegicus of 10.5%. This compound also showed a pKa in data set [4] of 7.2.
On to `COc1cc2c(Nc3c(Br)ccc4c3OCO4)ncnc2cc1OCCCN1CCOCC1`, for which the IC50 in data set [1] is under 0.004 µM; with A549, 0.14 µM; in data set [2], 42.6 µM.
For `COc1cc2c(Nc3cccc4cc[nH]c34)ncnc2cc1OCCCN1CCOCC1`, in data set [1], the IC50 is 0.26 µM.
Consider `COc1cc2c(Nc3c(Cl)ccc4c3OCO4)ncnc2cc1OCC1CCN(C)CC1`, for which the IC50 in data set [5] is over 100 µM; in data set [6], over 100 µM; in the data set with A549 it was 0.26 µM; in [2], 15.6 µM. The compound also showed a half-life in [7] of 5.7 h. Further, the AUC in [8] was found to be 2.5 µg·h/mL. In data set [9], this compound had a clearance of 2.94 L/h/kg. Besides, the Vd in data set [10] came to 17 L/kg. Also, the solubility in data set [3] (read-out: S) was over 3300 µM. The concentration at 24 h in data set [11] was found to be 0.06 µM. In the data set listed under Rattus norvegicus, this compound gave an Activity of 9.8%. This compound also came in with a Cmax in data set [12] of 0.91 µM. The compound further had a pKa in data set [4] of 9.4. The compound further registered a bioavailability in data set [13] of 37%.
`COc1cc2c(Nc3c(F)ccc4c3OCO4)ncnc2cc1OCCCN1CCOCC1`: the IC50 in data set [1] was determined as 0.028 µM; with A549 it was 0.45 µM; in [2], 8.16 µM.
`COc1cc2c(Nc3cccc4occc34)ncnc2cc1OCCCN1CCOCC1`: the IC50 came out at 0.016 µM in data set [1] and 0.25 µM in data set [2].
On to `COc1cc2c(Nc3cccc4c3OCCO4)ncnc2cc1OCCCN1CCOCC1`, for which, in data set [1], the IC50 is 0.37 µM.
Same read-out and setting: then `COc1cccc(Nc2ncnc3cc(OC)c(OC)cc23)c1`, with 0.253 µM.
On to `COc1cc2ncnc(Nc3c(Cl)ccc4c3OCO4)c2cc1OCCCN1CCOCC1`, for which the IC50 in data set [1] stood at 0.05 µM; in the data set on A549, 1.2 µM; in data set [2], 73.8 µM.
Compound `CCOc1ccc(Cl)c(Nc2ncnc3cc(OCCCN4CCOCC4)c(OC)cc23)c1` displayed an IC50 in data set [1] of 0.963 µM.
Turning to `COc1ccc(Nc2ncnc3cc(OCCCN4CCOCC4)c(OC)cc23)cc1`, half-maximal inhibition in [1] (IC50) required 0.477 µM.
The same measure, in the same setting: the same measure for `COc1cc2c(Nc3cccc4[nH]ccc34)ncnc2cc1OCCCN1CCOCC1`: 0.177 µM.
For the compound `COc1cc2c(Nc3c(Cl)ccc4c3OCO4)ncnc2cc1OCCCN1CCCCC1`, the IC50 in data set [5] was over 100 µM; in data set [6], over 100 µM; in data set [1], under 0.004 µM; in the data set on A549 it was 0.13 µM; on Angiopoietin-1 receptor, 11.3 µM; in data set [2], 2.17 µM. The compound also had a half-life in data set [7] of 5.8 h. For the same compound, the AUC in [8] was found to be 7.9 µg·h/mL. This compound also had a clearance in data set [14] of 2.16 L/h/kg. In data set [10], the Vd was 14.4 L/kg. In addition, in [3] (read-out: S), the solubility is over 2000 µM. Further, the concentration at 24 h in [11] is 0.08 µM. Also, the Activity in the data set listed under Rattus norvegicus is recorded as 13.7%. Further, in data set [12], the Cmax amounted to 2.96 µM. This compound showed a pKa in [4] of 9.7. In [13], this compound returned a bioavailability of 86%.
For `COc1cc2c(Nc3cccc4c3OCO4)ncnc2cc1OCCCN1CCOCC1`, the results for the IC50 (in [1]; in the data set on A549; in [2]) were 0.014 µM, 0.21 µM and 4.96 µM, respectively.
`Clc1ccc2c(c1Nc1ncnc3cc(OCCCN4CCOCC4)ccc13)OCO2`: the IC50 in [1] was 0.01 µM; in the data set with A549 it was 0.67 µM; in [2], 91.3 µM.
In data set [1], `COc1cc2c(Nc3ccc4c(c3)OCO4)ncnc2cc1OCCCN1CCOCC1` had an IC50 of 0.76 µM.
For `COc1cc2c(Nc3cccc4c(Cl)c[nH]c34)ncnc2cc1OCCCN1CCOCC1`, the IC50 in data set [1] is 0.02 µM; with A549, 0.98 µM; in data set [2] it was 2.32 µM.
`COc1cc2c(Nc3cccc4c3OC(F)(F)O4)ncnc2cc1OCCCN1CCOCC1` gave an IC50 in data set [1] of 0.27 µM.
Turning to `COc1ccc(Cl)c(Nc2ncnc3cc(OCCCN4CCOCC4)c(OC)cc23)c1`, the IC50 in data set [1] was 0.01 µM; in the data set with A549, 0.31 µM; in [2] it was 1.18 µM.
As for `COc1cc2c(Nc3cccc4ccoc34)ncnc2cc1OCCCN1CCOCC1`, the half-inhibitory concentration (IC50) in [1] turned out to be 0.03 µM; in data set [2], 0.41 µM.
Regarding `COc1cc2c(Nc3c(Cl)ccc4occc34)ncnc2cc1OCCCN1CCOCC1`, the IC50 came to 0.01 µM in data set [1], 0.23 µM in the data set with A549 and 1.23 µM in data set [2].
Compound `COc1ccccc1Nc1ncnc2cc(OCCCN3CCOCC3)c(OC)cc12` returned an IC50 in [1] of 0.56 µM.
On to `COc1cc2c(Nc3cccc4c3OCC4)ncnc2cc1OCCCN1CCOCC1`, for which, in data set [1], the midpoint of inhibition, the IC50, lay at 0.433 µM.
As to `COc1cc2c(Nc3c(Cl)ccc4ccoc34)ncnc2cc1OCCCN1CCOCC1`, the values for the IC50 (in data set [1]; in the data set on A549; in data set [2]) were 0.01 µM, 0.26 µM and 1.38 µM, respectively.

One may read the IC50 as the concentration at which inhibition is half-maximal. Low values mean higher potency, high ones lower potency. The pKa is the negative logarithm of the acid dissociation constant. The low end stands for a group that gives up its proton readily, the high end for a group that holds its proton tightly. As a reminder, the half-life is how long it takes for the measured level to halve. A lower half-life goes with rapid decline. One may read the AUC as concentration integrated over time. High values mean high exposure, low ones low exposure. The clearance is a measure of how efficiently the substance is removed, as volume per time. Lower therefore signals inefficient removal. Usually Cmax stands for the highest concentration seen after dosing. Broadly, the bioavailability is the share of a dose that reaches the circulation, judged against a reference dose that is usually intravenous.
